Test results published in ChEMBL document CHEMBL3627690, “Scaffold-Hopping and Structure-Based Discovery of Potent, Selective, And Brain Penetrant N-(1H-Pyrazol-3-yl)pyridin-2-amine Inhibitors of Dual Leucine Zipper Kinase (DLK, MAP3K12)” (J Med Chem, 2015).
Calls of active or inactive are those of the source. The calls are words filed in the database; no cut-off is given here.

How the values were obtained:
[1] = target: MAP kinase-activated protein kinase 2 (Homo sapiens) (UniProt P49137); assay: Inhibition of MAPKAPK2 (unknown origin) at 1 uM by FRET method
Method in brief: (§1)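 SelectScreen panel of 58 kinases, each tested at a single 1 µM compound concentration. Read-out was Z′-LYTE FRET of labeled peptide phosphorylation, run by the vendor's protocols, reported as percent inhibition.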

[2] = target: T1, Mitogen-activated protein kinase kinase kinase 12 (Homo sapiens, UniProt Q12852); assay: Inhibition of N-terminally GST- tagged human DLK catalytic domain (1 to 520 amino acids) using N-terminally HIS-tagged MKK4 K131M as substrate incubated for 60 mins by TR-FRET assay
T1 sequence (Q12852 whole entry): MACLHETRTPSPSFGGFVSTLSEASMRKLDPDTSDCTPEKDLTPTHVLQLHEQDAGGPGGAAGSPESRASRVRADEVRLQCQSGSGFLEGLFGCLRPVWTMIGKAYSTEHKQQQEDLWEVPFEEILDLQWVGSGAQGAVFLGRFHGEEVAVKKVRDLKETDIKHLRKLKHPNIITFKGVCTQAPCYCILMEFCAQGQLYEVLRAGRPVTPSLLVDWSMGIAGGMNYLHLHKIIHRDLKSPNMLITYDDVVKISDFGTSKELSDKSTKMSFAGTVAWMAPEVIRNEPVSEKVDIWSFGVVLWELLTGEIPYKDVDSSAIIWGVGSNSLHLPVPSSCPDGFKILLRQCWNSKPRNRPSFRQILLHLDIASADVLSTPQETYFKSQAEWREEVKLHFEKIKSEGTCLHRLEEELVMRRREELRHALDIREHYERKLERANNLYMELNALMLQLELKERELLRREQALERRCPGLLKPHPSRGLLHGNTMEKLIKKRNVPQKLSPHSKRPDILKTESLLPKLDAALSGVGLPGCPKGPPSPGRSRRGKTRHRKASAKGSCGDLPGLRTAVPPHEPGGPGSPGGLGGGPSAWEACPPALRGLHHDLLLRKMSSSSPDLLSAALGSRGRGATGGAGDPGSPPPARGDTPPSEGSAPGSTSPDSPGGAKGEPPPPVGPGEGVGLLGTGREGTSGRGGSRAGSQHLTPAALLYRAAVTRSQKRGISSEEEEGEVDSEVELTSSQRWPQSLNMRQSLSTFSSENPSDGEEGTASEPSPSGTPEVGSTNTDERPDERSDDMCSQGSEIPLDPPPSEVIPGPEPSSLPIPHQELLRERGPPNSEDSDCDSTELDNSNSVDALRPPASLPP

[3] = test system: Rattus norvegicus; assay: Free clearance in […] rat at 0.4 or 1 mg/kg, iv and 1 or 5 mg/kg, po; format: ADME, organism-based; conditions: in vivo
Method in brief: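 Rat PK used iv dosing at 0.4 or 1 mg/kg in 60% PEG solution and po dosing at 1 or 5 mg/kg as an aqueous 1% methylcellulose suspension. Free clearance is CL/fu, where fu is the fraction unbound in plasma.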

[4] = Volume of distribution at steady state in […] rat at 0.4 or 1 mg/kg, iv and 1 or 5 mg/kg, po; format: ADME, organism-based; conditions: in vivo, read-out: Vdss
Method in brief: (§2)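 Rat PK: iv dosing at 0.4 or 1 mg/kg as a 60% PEG solution, po dosing at 1 or 5 mg/kg as an aqueous suspension with 1% methylcellulose.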

[5] = Plasma clearance in […] rat at 0.4 or 1 mg/kg, iv and 1 or 5 mg/kg, po; format: ADME, organism-based; method in brief: as §2
[6] = target: T2, Mitogen-activated protein kinase kinase kinase 12 (Homo sapiens) (UniProt Q12852); assay: Inhibition of Flag DLK (unknown origin) transfected in HEK293 cells assessed as reduction of phosphorylation of MKK7 at 0.1 to 10 uM incubated for 5 hrs measured by Western blot analysis; format: cell-based
T2 sequence (whole entry): T1 sequence (Q12852 whole entry)
Method in brief: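 HEK293 cells were transfected with Flag-tagged DLK, with kinase-dead DLK K152A as comparator, 24 h before compound addition. Cells were then exposed to compound for 5 h. Phospho-MKK4, phospho-MKK7, phospho-JNK and phospho-c-Jun were probed.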

[7] = target: Serine/threonine-protein kinase Nek1 (Homo sapiens) (UniProt Q96PY6); assay: Inhibition of NEK1 (unknown origin) at 1 uM by FRET method
Method in brief: (§3)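 Single-point screen at 1 uM against a panel of 58 representative kinases. Readout was labeled-peptide phosphorylation by FRET (Z′-LYTE), using the vendor's protocols.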

[8] = target: Platelet-derived growth factor receptor beta (Homo sapiens) (UniProt P09619); assay: Inhibition of PDGFRbeta (unknown origin) at 1 uM by FRET method; method in brief: as §3
Chain of Platelet-derived growth factor receptor beta (Homo sapiens) (P09619 whole entry, canonical isoform): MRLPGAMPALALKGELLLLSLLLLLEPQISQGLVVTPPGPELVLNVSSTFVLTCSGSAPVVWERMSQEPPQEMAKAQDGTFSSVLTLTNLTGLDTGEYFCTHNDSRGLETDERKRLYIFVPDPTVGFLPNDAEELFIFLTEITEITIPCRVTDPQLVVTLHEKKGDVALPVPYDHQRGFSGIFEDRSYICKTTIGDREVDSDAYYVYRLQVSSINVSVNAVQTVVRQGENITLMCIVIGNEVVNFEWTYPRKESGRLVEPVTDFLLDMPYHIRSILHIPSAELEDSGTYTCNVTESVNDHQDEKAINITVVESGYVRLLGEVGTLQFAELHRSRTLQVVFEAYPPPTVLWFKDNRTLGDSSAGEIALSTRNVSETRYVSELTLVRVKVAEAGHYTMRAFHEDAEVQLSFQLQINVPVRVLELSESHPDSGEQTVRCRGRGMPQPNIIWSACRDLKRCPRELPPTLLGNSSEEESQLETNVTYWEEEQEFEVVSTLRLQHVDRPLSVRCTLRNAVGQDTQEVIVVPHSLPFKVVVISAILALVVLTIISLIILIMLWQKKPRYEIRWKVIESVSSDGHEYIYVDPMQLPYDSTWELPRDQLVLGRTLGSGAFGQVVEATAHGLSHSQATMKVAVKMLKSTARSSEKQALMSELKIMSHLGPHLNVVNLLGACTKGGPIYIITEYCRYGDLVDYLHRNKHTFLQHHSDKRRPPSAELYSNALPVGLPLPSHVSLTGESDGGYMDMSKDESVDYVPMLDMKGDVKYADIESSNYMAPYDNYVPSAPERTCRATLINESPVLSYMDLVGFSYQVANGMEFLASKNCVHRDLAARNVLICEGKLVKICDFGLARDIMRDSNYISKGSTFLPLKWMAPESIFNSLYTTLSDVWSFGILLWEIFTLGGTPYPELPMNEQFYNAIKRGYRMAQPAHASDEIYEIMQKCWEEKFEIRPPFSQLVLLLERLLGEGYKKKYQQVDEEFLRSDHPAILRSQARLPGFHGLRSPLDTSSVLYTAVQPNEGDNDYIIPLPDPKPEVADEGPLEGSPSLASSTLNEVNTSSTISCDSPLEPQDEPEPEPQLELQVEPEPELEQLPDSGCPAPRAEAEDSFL

[9] = target: Phosphorylase b kinase gamma catalytic chain, liver/testis isoform (Homo sapiens) (UniProt P15735); assay: Inhibition of PhKgamma2 (unknown origin) at 1 uM by FRET method; method in brief: as §3
[10] = target: Proto-oncogene tyrosine-protein kinase receptor Ret (Homo sapiens) (UniProt P07949); assay: Inhibition of Ret (unknown origin) at 1 uM by FRET method; method in brief: as §3
Chain of Proto-oncogene tyrosine-protein kinase receptor Ret (Homo sapiens) (P07949 whole entry): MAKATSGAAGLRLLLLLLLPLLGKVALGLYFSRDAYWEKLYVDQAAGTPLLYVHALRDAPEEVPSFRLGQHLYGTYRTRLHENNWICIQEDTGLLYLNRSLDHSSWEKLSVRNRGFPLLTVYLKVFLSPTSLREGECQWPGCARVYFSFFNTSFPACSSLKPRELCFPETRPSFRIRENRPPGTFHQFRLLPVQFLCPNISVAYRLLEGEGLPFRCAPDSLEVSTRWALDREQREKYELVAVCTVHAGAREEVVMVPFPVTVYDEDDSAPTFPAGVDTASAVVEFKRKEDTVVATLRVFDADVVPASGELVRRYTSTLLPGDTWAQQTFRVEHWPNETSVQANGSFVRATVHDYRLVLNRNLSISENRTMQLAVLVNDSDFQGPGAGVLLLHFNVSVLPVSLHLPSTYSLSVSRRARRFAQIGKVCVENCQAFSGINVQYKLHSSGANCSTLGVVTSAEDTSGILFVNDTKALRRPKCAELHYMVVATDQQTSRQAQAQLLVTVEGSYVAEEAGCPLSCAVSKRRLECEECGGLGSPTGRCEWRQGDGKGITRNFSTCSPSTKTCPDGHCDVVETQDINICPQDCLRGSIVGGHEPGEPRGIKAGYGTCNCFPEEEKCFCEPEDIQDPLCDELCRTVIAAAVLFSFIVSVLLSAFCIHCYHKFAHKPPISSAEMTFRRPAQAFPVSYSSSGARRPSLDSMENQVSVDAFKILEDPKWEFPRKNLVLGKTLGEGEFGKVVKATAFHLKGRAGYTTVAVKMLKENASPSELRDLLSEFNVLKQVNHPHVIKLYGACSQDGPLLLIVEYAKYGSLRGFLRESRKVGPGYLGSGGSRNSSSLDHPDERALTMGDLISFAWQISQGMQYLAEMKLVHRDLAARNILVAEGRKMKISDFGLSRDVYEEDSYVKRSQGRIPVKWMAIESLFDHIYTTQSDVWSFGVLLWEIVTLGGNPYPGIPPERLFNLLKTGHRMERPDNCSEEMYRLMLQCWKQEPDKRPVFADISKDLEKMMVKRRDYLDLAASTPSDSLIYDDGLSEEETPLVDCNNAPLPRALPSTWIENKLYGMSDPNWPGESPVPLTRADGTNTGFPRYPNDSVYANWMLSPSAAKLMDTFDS

[11] = target: T3, High affinity nerve growth factor receptor (Homo sapiens, UniProt P04629); assay: Inhibition of TrkA (unknown origin) at 1 uM by FRET method; method in brief: as §3
[12] = target: Serine/threonine-protein kinase Chk1 (Homo sapiens) (UniProt O14757); assay: Inhibition of CHK1 (unknown origin) at 1 uM by FRET method; method in brief: as §1
[13] = target: Casein kinase I isoform gamma-2 (Homo sapiens) (UniProt P78368); assay: Inhibition of CK1gamma2 (unknown origin) at 1 uM by FRET method; method in brief: as §1
[14] = target: Epidermal growth factor receptor (Homo sapiens) (UniProt P00533); assay: Inhibition of EGFR (unknown origin) at 1 uM by FRET method; method in brief: as §1
[15] = target: Ephrin type-A receptor 2 (Homo sapiens) (UniProt P29317); assay: Inhibition of EphA2 (unknown origin) at 1 uM by FRET method; method in brief: as §1
[16] = target: Glycogen synthase kinase-3 beta (Homo sapiens, UniProt P49841); assay: Inhibition of GSK3beta (unknown origin) at 1 uM by FRET method; method in brief: as §1
Chain of Glycogen synthase kinase-3 beta (P49841 whole entry, looked up): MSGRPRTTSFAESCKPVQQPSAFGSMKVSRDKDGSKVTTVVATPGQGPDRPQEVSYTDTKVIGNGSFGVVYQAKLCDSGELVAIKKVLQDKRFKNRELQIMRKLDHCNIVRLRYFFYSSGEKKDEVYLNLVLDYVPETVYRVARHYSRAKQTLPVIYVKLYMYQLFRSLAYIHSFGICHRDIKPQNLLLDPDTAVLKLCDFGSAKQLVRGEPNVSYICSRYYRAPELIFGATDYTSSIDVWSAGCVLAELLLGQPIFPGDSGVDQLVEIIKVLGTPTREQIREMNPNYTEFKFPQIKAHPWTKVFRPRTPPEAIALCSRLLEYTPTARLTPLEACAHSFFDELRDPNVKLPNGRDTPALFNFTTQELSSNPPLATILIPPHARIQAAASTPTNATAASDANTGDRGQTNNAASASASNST

[17] = target: T3, High affinity nerve growth factor receptor; assay: Inhibition of TrkA (unknown origin) by FRET method
Method in brief: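 Biochemical IC50 determination from a 10-point dose-response in an enzymatic Z′-LYTE assay. Labeled-peptide phosphorylation was read by FRET under the vendor's protocols.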
Target sequence in this assay (P04629 whole entry): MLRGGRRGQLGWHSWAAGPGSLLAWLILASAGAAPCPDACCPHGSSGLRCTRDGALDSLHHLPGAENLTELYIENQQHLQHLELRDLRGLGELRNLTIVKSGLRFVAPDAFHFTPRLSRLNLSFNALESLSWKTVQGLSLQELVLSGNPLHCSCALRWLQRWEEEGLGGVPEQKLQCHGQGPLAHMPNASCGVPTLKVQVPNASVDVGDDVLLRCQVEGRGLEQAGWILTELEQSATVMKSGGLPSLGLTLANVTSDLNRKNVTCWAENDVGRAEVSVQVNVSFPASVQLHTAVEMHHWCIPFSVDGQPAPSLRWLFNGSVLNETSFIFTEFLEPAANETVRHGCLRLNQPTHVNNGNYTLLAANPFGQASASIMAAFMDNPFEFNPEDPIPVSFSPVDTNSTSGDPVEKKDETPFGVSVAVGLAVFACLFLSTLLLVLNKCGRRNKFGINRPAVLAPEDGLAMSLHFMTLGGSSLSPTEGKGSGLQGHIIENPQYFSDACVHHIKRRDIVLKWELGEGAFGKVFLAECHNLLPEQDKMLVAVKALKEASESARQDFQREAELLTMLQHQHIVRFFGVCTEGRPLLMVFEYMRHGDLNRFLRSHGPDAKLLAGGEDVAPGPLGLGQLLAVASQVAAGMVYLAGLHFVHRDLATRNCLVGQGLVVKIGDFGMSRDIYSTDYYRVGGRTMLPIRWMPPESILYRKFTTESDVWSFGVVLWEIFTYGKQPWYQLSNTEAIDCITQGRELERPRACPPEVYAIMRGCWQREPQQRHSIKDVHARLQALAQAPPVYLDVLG

[18] = AUC (0 to 6 h) in mouse at 50 mg/kg, po; format: ADME, organism-based; parameters: dose 50 mg/kg, time < 6 hr, route oral; conditions: in vivo
Method in brief: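 C57/Bl6 mice were given a single 50 mg/kg oral dose as an MCT suspension. Plasma was sampled over 0–6 h for Cmax, Tmax and AUC0–6h.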

[19] = target: Mitogen-activated protein kinase kinase kinase 10 (Homo sapiens, UniProt Q02779); conditions: 1 uM
Chain of Mitogen-activated protein kinase kinase kinase 10 (Q02779 whole entry, looked up): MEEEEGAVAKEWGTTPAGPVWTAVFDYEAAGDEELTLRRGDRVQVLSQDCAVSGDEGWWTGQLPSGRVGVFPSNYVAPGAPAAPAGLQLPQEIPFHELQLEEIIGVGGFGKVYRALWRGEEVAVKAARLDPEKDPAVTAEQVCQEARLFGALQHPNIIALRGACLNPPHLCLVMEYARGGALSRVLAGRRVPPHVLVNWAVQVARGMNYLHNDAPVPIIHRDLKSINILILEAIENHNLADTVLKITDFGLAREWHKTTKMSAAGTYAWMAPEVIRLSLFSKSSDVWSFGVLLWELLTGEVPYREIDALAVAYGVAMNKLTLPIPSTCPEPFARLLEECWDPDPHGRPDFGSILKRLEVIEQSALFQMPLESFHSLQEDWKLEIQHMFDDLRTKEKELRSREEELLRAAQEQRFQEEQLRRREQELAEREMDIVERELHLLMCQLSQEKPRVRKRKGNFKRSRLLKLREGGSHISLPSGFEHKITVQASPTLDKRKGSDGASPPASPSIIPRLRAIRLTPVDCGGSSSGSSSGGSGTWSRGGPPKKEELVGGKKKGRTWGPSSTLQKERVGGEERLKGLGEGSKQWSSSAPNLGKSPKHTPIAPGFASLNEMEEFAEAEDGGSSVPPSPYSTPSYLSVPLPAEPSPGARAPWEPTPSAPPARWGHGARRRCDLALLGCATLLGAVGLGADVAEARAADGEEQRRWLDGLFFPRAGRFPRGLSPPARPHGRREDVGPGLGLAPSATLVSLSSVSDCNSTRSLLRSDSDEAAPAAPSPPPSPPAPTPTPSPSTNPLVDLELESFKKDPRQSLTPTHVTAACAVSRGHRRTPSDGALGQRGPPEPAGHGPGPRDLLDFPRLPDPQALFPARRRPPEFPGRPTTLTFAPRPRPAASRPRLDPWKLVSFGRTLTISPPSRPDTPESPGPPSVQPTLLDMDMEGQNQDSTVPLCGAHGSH

[20] = target: Dual specificity mitogen-activated protein kinase kinase 7 (Homo sapiens, UniProt O14733); assay: Inhibition of MKK7 (unknown origin) using KFMMpTPYVVTR substrate incubated for 1 hr measured by MpTPpYV probe-based fluorescence polarization assay
Chain of Dual specificity mitogen-activated protein kinase kinase 7 (O14733 whole entry): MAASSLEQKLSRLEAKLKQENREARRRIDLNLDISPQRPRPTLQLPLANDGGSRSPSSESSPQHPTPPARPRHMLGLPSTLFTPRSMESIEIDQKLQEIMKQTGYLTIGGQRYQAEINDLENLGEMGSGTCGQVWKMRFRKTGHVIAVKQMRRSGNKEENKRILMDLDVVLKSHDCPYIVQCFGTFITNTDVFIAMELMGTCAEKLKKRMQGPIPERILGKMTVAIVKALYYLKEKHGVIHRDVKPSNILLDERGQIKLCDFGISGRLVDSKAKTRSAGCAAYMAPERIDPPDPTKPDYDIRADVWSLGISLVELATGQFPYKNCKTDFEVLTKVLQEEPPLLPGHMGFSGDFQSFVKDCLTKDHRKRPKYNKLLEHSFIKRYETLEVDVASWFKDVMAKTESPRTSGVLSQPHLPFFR

inhibition [1]: 6.7%
Ki [2]: 42 nM
CL free [3]: 327 mL/min/kg
Vd [4]: 4.4 L/kg
clearance [5]: 34 mL/min/kg
inhibition [6]: Active
inhibition [7]: 3.1%
inhibition [8]: 23.8%
inhibition [9]: -1.9%
inhibition [10]: 29.6%
inhibition [11]: 63.3%
inhibition [12]: -2.3%
inhibition [13]: 1.8%
inhibition [14]: 2.1%
inhibition [15]: 23%
inhibition [16]: 58.6%
IC50 [17]: 464 nM
AUC(0-t) at 6 h [18]: 15.8 µM·h
inhibition [19]: 1.6%
IC50 [20]: > 5000 nM
Compound: N#Cc1ccnc(Nc2cc(C3CCN(C4COC4)CC3)n(C3CCCC3)n2)c1
